ChEMBL document CHEMBL1124112, “Indoline analogues of idazoxan: potent alpha 2-antagonists and alpha 1-agonists” (J Med Chem, 1988)

Assays:
[1] = target: Adrenergic receptor alpha-2 (Rattus norvegicus) (UniProt P22086+P19328+P22909); test: Antagonism at alpha-2 adrenergic receptor, determined as dose required to produce a two fold shift of the dose-response curve to UK-14304 on the twitch response in rat vas deferens; format: functional, tissue-based
Summary of the method: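 Pithed rats, iv. Antagonist given before a cumulative dose-response curve to UK-14,304 on the vas deferens twitch response. DR2 is the antagonist dose (μg/kg) giving a twofold shift of the curve. Separate groups of rats (n = 4-6).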

[2] = system: Rattus norvegicus; test: In vivo dose required to inhibit vas deferens contraction by 25% after pretreatment with prazosin in pithed rats. (prejunctional); ant- antagonist; format: functional, organism-based; details: filed as antagonist
Summary of the method: (§1)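 Pithed rats pretreated with prazosin (1 mg/kg). Compound given iv in cumulative doses. ED25 is the dose (μg/kg) inhibiting vas deferens contraction by 25%. Separate groups of rats (n = 4-6).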

[3] = target: T1, Adrenergic receptor alpha-1 (Rattus norvegicus, UniProt P15823+P23944+P43140); test: Inhibition of saturable binding of [3H]prazosin to alpha1-site in rat cerebral cortical membranes.; format: cell membranes, Membrane
T1 sequence (P15823 whole entry): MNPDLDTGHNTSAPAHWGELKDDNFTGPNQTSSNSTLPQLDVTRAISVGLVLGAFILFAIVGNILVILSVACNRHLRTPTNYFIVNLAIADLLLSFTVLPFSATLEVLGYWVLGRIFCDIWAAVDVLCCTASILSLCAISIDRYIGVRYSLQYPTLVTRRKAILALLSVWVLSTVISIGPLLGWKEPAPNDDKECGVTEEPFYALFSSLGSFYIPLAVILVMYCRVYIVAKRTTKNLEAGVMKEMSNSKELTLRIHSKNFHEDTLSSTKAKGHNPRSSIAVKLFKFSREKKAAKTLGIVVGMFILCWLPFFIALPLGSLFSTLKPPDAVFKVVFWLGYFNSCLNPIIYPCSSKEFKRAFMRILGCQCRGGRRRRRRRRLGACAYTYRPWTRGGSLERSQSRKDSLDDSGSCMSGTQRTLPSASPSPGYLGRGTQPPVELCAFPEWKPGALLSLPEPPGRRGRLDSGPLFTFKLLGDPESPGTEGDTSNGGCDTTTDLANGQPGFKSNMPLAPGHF
T1 sequence (P23944 whole entry): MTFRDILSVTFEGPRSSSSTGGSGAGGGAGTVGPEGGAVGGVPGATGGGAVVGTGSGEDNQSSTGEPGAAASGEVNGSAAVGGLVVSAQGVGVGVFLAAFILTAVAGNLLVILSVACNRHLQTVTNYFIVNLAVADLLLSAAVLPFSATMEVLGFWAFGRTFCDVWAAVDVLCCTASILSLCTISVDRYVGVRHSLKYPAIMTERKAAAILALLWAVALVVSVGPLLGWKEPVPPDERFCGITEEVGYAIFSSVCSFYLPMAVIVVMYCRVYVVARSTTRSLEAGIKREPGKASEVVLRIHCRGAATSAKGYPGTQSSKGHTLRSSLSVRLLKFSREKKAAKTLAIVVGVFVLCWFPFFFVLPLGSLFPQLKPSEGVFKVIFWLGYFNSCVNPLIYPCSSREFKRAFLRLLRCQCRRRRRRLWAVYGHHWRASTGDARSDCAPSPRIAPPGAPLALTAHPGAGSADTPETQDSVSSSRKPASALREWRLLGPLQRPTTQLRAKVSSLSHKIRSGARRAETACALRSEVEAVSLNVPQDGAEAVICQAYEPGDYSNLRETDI
T1 sequence (P43140 whole entry): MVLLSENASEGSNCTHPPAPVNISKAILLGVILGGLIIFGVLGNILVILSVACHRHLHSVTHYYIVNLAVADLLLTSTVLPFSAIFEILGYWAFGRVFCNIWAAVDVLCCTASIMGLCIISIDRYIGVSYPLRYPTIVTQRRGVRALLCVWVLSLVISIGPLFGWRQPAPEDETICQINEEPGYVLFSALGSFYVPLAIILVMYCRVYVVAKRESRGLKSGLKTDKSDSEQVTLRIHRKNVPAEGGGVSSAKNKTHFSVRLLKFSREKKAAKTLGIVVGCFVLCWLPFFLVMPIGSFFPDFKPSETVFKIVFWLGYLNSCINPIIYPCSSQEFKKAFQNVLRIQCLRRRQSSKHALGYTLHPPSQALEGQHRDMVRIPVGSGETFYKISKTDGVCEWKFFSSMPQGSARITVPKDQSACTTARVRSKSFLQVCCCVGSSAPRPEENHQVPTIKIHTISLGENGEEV

[4] = system: Rattus norvegicus; test: In vivo antagonist dose producing two fold shift of UK-14,304 in pithed rats. (prejunctional)
[5] = target: T2, Adrenergic receptor alpha-2 (Rattus norvegicus, UniProt P22086+P19328+P22909); test: Inhibition of saturable binding of [3H]idazoxan to alpha2-site in rat cerebral cortical membranes.; format: cell membranes, Membrane
T2 sequence (P22086 whole entry): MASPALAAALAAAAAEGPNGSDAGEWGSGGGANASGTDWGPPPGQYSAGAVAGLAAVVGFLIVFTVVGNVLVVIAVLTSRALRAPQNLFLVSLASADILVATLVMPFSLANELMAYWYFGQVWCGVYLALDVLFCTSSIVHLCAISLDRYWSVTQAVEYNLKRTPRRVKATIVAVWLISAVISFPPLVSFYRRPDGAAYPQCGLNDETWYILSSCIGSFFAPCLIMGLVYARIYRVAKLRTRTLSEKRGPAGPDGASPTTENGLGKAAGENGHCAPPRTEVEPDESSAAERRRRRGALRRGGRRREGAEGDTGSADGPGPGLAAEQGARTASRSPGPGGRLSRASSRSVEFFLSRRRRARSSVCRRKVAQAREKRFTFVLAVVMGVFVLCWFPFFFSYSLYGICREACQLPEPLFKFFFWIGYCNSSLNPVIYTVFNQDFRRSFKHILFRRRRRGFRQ
T2 sequence (P19328 whole entry): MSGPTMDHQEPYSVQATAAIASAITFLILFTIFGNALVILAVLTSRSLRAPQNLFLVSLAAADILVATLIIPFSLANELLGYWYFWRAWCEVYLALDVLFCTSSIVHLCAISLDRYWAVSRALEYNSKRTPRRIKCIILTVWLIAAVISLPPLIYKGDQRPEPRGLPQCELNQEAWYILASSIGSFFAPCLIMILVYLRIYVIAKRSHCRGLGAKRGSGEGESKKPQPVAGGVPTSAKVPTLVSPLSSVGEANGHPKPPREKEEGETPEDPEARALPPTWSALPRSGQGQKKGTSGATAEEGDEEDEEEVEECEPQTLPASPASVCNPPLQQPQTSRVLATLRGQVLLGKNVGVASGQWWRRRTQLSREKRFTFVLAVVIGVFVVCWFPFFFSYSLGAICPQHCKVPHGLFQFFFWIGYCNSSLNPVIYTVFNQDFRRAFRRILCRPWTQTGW
T2 sequence (P22909 whole entry): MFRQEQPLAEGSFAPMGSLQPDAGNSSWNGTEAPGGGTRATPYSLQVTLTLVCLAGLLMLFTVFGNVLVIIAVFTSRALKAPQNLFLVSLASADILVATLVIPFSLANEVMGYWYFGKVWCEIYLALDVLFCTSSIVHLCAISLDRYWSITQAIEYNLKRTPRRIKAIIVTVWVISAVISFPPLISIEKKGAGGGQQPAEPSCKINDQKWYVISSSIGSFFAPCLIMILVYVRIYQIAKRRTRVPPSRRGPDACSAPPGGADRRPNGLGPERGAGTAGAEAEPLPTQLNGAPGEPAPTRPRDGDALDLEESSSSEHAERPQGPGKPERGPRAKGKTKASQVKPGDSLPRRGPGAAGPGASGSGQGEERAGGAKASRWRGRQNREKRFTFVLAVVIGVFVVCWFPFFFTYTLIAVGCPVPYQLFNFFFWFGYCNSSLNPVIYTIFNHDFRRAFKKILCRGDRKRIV

[6] = target: Adrenergic receptor alpha-1 (Rattus norvegicus) (UniProt P15823+P23944+P43140); test: Agonism at alpha-1 adrenergic receptor, determined as the dose required to produce a two fold shift of the cirazoline on diastolic blood pressure.; format: functional, tissue-based; details: Artery
[7] = system: Rattus norvegicus; test: In vivo antagonist dose producing two fold shift of cirazoline in pithed rats. (postjunctional); AG- agonist; format: functional, organism-based; details: filed as agonist
Summary of the method: (§2)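 Pithed rats, iv. Antagonist given before a cumulative dose-response curve to cirazoline on diastolic blood pressure. DR2 is the antagonist dose (μg/kg) giving a twofold rightward shift. Separate groups of rats (n = 4-6).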

[8] = system: Adrenergic receptor alpha-2 (Rattus norvegicus); test: Agonism at alpha-2 adrenergic receptor, determined as dose required to produce a two fold shift of the cumulative dose-response curve to UK-14304 on the twitch response in rat vas deferens.
[9] = system: Rattus norvegicus; test: In vivo ED40 is the raising diastolic blood pressure by 40 mm Hg in pithed rats. (postjunctional); format: functional; details: Artery
Summary of the method: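 Pithed rats, compound given iv in cumulative doses. ED40 is the dose (μg/kg) raising diastolic blood pressure by 40 mmHg. Separate groups of rats (n = 4-6).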

[10] = system: Rattus norvegicus; test: In vivo antagonist dose producing two fold shift of cirazoline in pithed rats. (postjunctional);AG- agonist; format: functional, organism-based; details: filed as agonist; summary of the method: as §2
[11] = system: Rattus norvegicus; test: In vivo dose required to inhibit vas deferens contraction by 25% after pretreatment with prazosin in pithed rats. (prejunctional); format: functional; summary of the method: as §1
[12] = target: T1, Adrenergic receptor alpha-1; test: Inhibition of saturable binding of [3H]prazosin to alpha-1 adrenergic receptor site in rat cerebral cortical membranes.; format: cell membranes, Membrane
[13] = system: Rattus norvegicus; test: In vivo antagonist dose producing two fold shift of cirazoline in pithed rats. […]; format: functional
[14] = system: Rattus norvegicus; test: In vivo antagonist dose producing two fold shift of cirazoline in pithed rats. (postjunctional); format: functional
Summary of the method: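 Pithed rats, separate groups (n = 4-6). Cirazoline cumulative dose-response on diastolic blood pressure (postjunctional α1) was recorded with and without antagonist given iv. The antagonist dose (μg/kg, iv) giving a twofold rightward shift of the cirazoline curve was reported as DR2.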

[15] = system: Rattus norvegicus; test: In vivo antagonist dose producing two fold shift of cirazoline in pithed rats. (postjunctional)

Structure (SMILES) | Prejunctional antagonist potency [1] | ED25 [2] | Ki [3] | DR2 [4] | Ki [5] | Postjunctional agonist potency [6] | ED40 [7] | Prejunctional agonist potency [8] | ED40 [9] | ED40 [10] | ED25 [11] | Ki [12] | ED40 [13] | DR2 [14] | DR2 [15]
Cl.c1ccc(N2c3ccccc3CC2C2=NCCN2)cc1 (centres undefined) | 0.5 | Antagonist | 8.4 nM | 0.0094 mg/kg | 3 nM | 5.3 | Agonist | 0 | 1.1 µg/kg |  |  |  |  |  | 
CN1c2ccccc2CC1C1=NCCN1 (centres undefined) | 5.5 |  |  |  | 0.69 nM | 3.8 |  | 0.77 | 0.5 µg/kg | Agonist | 4.1 µg/kg | 3.86 nM | 3.7 µg/kg |  | 
COc1cc2nc(N3CCN(C(=O)c4ccco4)CC3)nc(N)c2cc1OC [PRAZOSIN] |  |  |  | 5.44 mg/kg |  |  |  |  |  |  |  |  |  | 0.0094 mg/kg | 
CCN1c2ccccc2CC1C1=NCCN1 (centres undefined) | 9.1 | Antagonist | 3.72 nM | 0.0016 mg/kg | 0.24 nM | 1.4 | Agonist | 0 | 3.3 µg/kg |  |  |  |  |  | 
c1ccc2c(c1)OCC(C1=NCCN1)O2 (centres undefined) [IDAZOXAN] |  |  |  | 0.0202 mg/kg |  |  |  |  | 65.5 µg/kg |  |  |  |  |  | 1.43 mg/kg
CN1c2cccc(Cl)c2CC1C1=NCCN1.Cl (centres undefined) | 10 | Antagonist |  | 0.0024 mg/kg | 0.16 nM | 17 |  | 0.29 | 0.2 µg/kg | Agonist |  | 13.1 nM |  |  | 
CCCN1c2ccccc2CC1C1=NCCN1 (centres undefined) | 3.2 | Antagonist | 3.7 nM | 0.0071 mg/kg | 0.96 nM | 3.9 | Agonist | 0 | 3.8 µg/kg |  |  |  |  |  | 
CCN1c2cccc(Cl)c2CC1C1=NCCN1 (centres undefined) | 8 | Antagonist | 1.9 nM | 0.0015 mg/kg | 0.42 nM | 4.4 | Agonist | 0.51 | 0.8 µg/kg |  |  |  |  |  | 
